Test results as given in ChEMBL document CHEMBL4311931, “Controlling cellular distribution of drugs with permeability modifying moieties” (Medchemcomm, 2019).

What was measured:
[1] = biological target: Bromodomain-containing protein 2 (Homo sapiens, UniProt P25440); assay: Inhibition of BRD2 (unknown origin) by TR-FRET assay
[2] = Ratio of drug concentration in unbound HEK293 cell to media; format: ADME; conditions: human
In short: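 In HEK293 cells, Kpuu combines compound binding (fu,HEK) with intracellular accumulation (Kp, cell-to-media concentration ratio). Values are the geometric mean of at least two duplicate runs.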

[3] = biological target: Bromodomain-containing protein 3 (Homo sapiens, UniProt Q15059); assay: Inhibition of BRD3 (unknown origin) by TR-FRET assay
[4] = biological target: T1, Bromodomain-containing protein 4 (Homo sapiens, UniProt O60885); assay: Inhibition of BRD4 in human […] cells transfected with HPV-E2 assessed as transrepression of HPV-long control region by luciferase reporter assay; format: cell-based
[5] = biological target: T1, Bromodomain-containing protein 4; assay: Inhibition of BRD4 in human MX1 cells assessed as decrease in cell proliferation after 3 days by Celltiter-Glo assay relative to parent compound; format: cell-based
In short: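 MX-1 breast cancer cells were treated for a 3-day proliferation assay and read out by CellTiter-Glo. Each EC50 is the geometric mean of at least two duplicate runs. The fold change is the ratio of the result to that of (+)-JQ1.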

[6] = biological target: T1, Bromodomain-containing protein 4; assay: Inhibition of BRD4 (unknown origin) by TR-FRET assay
[7] = biological target: T1, Bromodomain-containing protein 4; assay: Inhibition of BRD4 in luciferase expressing human […] cells transfected with HPV-E2 assessed as transrepression of HPV-long control region by luciferase reporter assay relative to parent compound
In short: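 In-cell target engagement was read in an engineered H1299-derived luciferase reporter system. Each EC50 is the geometric mean of at least two duplicate runs. The fold change is the ratio to (+)-JQ1.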

Histamine H3 receptor [8] = biological target: T2, Histamine H3 receptor (Homo sapiens, UniProt Q9Y5N1); assay: Antagonist activity at human H3 receptor expressed in CHOK1 cells incubated for 10 mins by HTRF assay; format: cell-based
Histamine H3 receptor [9] = biological target: T2, Histamine H3 receptor; assay: Displacement of [3H]Nalpha-methylhistamine from recombinant human histamine H3 receptor after 60 mins by scintillation counting method
Histamine H3 receptor [10] = biological target: T2, Histamine H3 receptor; assay: Agonist activity at human H3 receptor expressed in CHOK1 cells incubated for 10 mins by HTRF assay; format: cell-based
[11] = Permeability of compound in 5% DMSO after 7 hrs by PAMPA; format: ADME; conditions: read-out: permeability
[12] = biological target: T3, Nicotinamide phosphoribosyltransferase (Homo sapiens, UniProt P43490); assay: Displacement of fluorescent labelled OG488 from human full length FLAG-tagged NAMPT (1 to 491 residues) expressed in HEK293-6E cells in presence of PRPP by TR-FRET assay; format: cell-based
PC-3 = assay: Antiproliferative activity against human PC3 cells assessed as reduction in cell viability by Celltiter-Glo assay; format: functional, cell-based
In short: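 PC3 cells from ATCC, authenticated by STR analysis. Viability was read by CellTiter-Glo, and cell EC50 is the geometric mean of at least two duplicate runs.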

[13] = biological target: T3, Nicotinamide phosphoribosyltransferase; assay: Displacement of fluorescent labelled OG488 from human full length FLAG-tagged NAMPT (1 to 491 residues) expressed in HEK293-6E cells in absence of PRPP by TR-FRET assay; format: cell-based

T2 sequence (Q9Y5N1 whole entry): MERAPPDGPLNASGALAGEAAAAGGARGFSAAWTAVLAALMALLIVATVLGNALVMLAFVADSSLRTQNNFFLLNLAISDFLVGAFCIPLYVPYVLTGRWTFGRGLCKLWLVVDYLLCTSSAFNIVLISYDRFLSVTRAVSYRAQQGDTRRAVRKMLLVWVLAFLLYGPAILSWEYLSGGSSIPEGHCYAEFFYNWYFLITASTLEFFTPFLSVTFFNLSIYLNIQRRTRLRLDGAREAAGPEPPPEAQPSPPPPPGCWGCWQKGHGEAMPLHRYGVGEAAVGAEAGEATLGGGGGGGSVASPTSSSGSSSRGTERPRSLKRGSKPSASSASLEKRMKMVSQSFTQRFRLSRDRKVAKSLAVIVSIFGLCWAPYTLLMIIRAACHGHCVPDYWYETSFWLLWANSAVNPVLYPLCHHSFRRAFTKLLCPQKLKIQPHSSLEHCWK
Sequence of Bromodomain-containing protein 2 (P25440 whole entry): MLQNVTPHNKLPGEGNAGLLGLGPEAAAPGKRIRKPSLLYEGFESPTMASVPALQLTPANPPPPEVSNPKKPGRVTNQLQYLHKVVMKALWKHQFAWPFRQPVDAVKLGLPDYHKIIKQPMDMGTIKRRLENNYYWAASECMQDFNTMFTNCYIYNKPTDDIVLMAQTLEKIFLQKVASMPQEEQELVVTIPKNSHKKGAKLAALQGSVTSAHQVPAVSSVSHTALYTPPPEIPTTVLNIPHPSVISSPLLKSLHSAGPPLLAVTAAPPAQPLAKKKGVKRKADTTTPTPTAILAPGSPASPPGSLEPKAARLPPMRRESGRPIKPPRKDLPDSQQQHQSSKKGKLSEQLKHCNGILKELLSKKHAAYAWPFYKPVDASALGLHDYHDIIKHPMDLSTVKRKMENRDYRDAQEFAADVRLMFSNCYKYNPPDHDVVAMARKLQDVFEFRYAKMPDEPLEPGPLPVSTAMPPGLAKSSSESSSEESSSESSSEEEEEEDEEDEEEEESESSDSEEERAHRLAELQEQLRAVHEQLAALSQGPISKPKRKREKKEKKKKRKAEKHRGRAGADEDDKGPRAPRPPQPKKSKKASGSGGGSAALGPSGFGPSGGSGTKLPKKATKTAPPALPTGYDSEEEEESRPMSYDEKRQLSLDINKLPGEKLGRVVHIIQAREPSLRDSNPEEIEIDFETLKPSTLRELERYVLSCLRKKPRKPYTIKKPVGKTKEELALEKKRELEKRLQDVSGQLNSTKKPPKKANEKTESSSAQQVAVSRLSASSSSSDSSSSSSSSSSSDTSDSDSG
Sequence of Bromodomain-containing protein 3 (Q15059 whole entry): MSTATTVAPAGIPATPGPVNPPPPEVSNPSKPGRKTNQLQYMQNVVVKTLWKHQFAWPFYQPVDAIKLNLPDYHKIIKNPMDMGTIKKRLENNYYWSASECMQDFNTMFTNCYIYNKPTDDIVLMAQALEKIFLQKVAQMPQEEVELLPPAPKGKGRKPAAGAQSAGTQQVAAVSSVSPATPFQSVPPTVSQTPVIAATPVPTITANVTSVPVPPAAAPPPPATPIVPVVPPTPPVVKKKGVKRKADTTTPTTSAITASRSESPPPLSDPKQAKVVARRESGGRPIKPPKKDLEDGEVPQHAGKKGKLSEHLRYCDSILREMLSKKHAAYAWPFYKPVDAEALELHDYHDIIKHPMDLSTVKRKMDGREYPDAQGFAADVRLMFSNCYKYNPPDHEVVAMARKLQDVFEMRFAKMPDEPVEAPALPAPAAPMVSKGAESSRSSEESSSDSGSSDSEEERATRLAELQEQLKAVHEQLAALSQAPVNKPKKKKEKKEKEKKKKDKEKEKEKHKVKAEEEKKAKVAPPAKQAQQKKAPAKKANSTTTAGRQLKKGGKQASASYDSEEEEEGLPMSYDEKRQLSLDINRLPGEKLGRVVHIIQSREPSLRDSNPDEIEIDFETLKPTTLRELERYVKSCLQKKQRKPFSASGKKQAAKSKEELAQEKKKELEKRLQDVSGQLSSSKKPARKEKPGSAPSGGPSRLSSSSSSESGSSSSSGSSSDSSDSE
T3 sequence (P43490 whole entry, the tested form may be a part): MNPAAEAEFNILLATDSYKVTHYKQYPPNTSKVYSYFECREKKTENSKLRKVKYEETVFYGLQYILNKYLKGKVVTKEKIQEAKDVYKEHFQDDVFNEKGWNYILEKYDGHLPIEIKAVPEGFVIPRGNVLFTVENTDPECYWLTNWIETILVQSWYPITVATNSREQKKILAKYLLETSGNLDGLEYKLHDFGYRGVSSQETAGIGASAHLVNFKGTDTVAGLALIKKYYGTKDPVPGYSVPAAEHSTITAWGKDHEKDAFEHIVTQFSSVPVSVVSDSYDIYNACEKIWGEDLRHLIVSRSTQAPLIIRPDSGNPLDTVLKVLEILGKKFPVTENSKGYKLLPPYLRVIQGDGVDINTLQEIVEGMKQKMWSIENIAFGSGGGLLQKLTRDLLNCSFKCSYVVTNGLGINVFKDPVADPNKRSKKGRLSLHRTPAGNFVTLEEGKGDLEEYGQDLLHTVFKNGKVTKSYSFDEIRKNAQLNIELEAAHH

| SMILES | IC50 (Histamine H3 receptor [8]) | Ki (Histamine H3 receptor [9]) | EC50 (Histamine H3 receptor [10]) | Papp at 7 h [11] | Ki [12] | IC50 (PC-3) | Ki [13] | IC50 [1] | Ratio [2] | IC50 [3] | EC50 [4] | fold change (FC) [5] | IC50 [6] | fold change (FC) [7] |
| --- | --- | --- | --- | --- | --- | --- | --- | --- | --- | --- | --- | --- | --- | --- |
| Cc1sc2c(c1C)C(c1ccc(Cl)cc1)=N[C@@H](CC(=O)NCCOCCOCCNC(=O)CS(=O)(=O)O)c1nnc(C)n1-2 | – | – | – | – | – | – | – | 0.078 µM | 0.0219 | 0.078 µM | > 10 µM | > 50 | > 10 µM | > 50 |
| Cc1nn(CCOCCOCCNC(=O)CS(=O)(=O)O)cc1-c1ccc2cc(CCN3CCC[C@H]3C)ccc2n1 | 0.045 µM | 0.0056 µM | > 3 µM | – | – | – | – | – | – | – | – | – | – | – |
| Cc1sc2c(c1C)C(c1ccc(Cl)cc1)=N[C@@H](CC(=O)NCCOCCOCCN)c1nnc(C)n1-2 | – | – | – | 0.0146 ×10⁻⁶ cm/s | – | – | – | 0.016 µM | 0.0695 | 0.007 µM | 8.49 µM | 17.2 | 2.48 µM | > 50 |
| Cc1sc2c(c1C)C(c1ccc(Cl)cc1)=N[C@@H](CC(=O)NCCOCCOCCNC(=O)CCCCCC1(C)C(/C=C/C=C/C=C3/N(CCCS(=O)(=O)O)c4ccc(S(=O)(=O)O)cc4C3(C)C)=[N+](CCCS(=O)(=O)[O-])c3ccc(S(=O)(=O)O)cc31)c1nnc(C)n1-2 (some centres undefined) | – | – | – | – | – | – | – | > 45 µM | 0.0064 | > 20.5 µM | > 10 µM | > 50 | 9.11 µM | > 50 |
| Cc1nn(CCOCCOCCN)cc1-c1ccc2cc(CCN3CCC[C@H]3C)ccc2n1 | 0.001 µM | 0.0007 µM | > 3 µM | 0.0246 ×10⁻⁶ cm/s | – | – | – | – | – | – | – | – | – | – |
| Cc1sc2c(c1C)C(c1ccc(Cl)cc1)=N[C@@H](CC(=O)NCCOCCOCCNC(=O)OC(C)(C)C)c1nnc(C)n1-2 | – | – | – | 6.22 ×10⁻⁶ cm/s | – | – | – | 0.035 µM | 0.168 | 0.042 µM | 0.718 µM | 3.65 | 0.526 µM | 11.2 |
| CC(C)(C)OC(=O)NCCOCCOCC(=O)NCc1cccc(C(=O)N2CCC(CCCCNC(=O)/C=C/c3cccnc3)CC2)c1 | – | – | – | 1.2 ×10⁻⁶ cm/s | 0.0002 µM | 0.0307 µM | 0.014 µM | – | – | – | – | – | – | – |
| Cc1sc2c(c1C)C(c1ccc(Cl)cc1)=N[C@@H](CC(=O)NCCOCCOCCNC(=O)C1C(C(=O)O)C(C(=O)O)C1C(=O)O)c1nnc(C)n1-2 (some centres undefined) | – | – | – | – | – | – | – | 0.997 µM | 0.0359 | 0.456 µM | > 10 µM | > 50 | > 10 µM | > 50 |

Continued, in another order:

| IC50 (Histamine H3 receptor [8]) | Ki (Histamine H3 receptor [9]) | EC50 (Histamine H3 receptor [10]) | Papp at 7 h [11] | Ki [12] | IC50 (PC-3) | Ki [13] | SMILES | IC50 [1] | Ratio [2] | IC50 [3] | EC50 [4] | fold change (FC) [5] | IC50 [6] | fold change (FC) [7] |
| --- | --- | --- | --- | --- | --- | --- | --- | --- | --- | --- | --- | --- | --- | --- |
| 0.041 µM | 0.0015 µM | > 3 µM | 0.873 ×10⁻⁶ cm/s | – | – | – | Cc1nn(CCOCCOCCNC(=O)OC(C)(C)C)cc1-c1ccc2cc(CCN3CCC[C@H]3C)ccc2n1 | – | – | – | – | – | – | – |
| 0.15 µM | 0.0254 µM | > 3 µM | 0.0131 ×10⁻⁶ cm/s | – | – | – | Cc1nn(CCOCCOCCNC(=O)C2C(C(=O)O)C(C(=O)O)C2C(=O)O)cc1-c1ccc2cc(CCN3CCC[C@H]3C)ccc2n1 (some centres undefined) | – | – | – | – | – | – | – |
| 0.013 µM | 0.0019 µM | 0.088 µM | 0.284 ×10⁻⁶ cm/s | – | – | – | Cc1nn(CCOCCOCCNC(=O)CCCCCC2(C)C(/C=C/C=C/C=C3/N(CCCS(=O)(=O)O)c4ccc(S(=O)(=O)O)cc4C3(C)C)=[N+](CCCS(=O)(=O)[O-])c3ccc(S(=O)(=O)O)cc32)cc1-c1ccc2cc(CCN3CCC[C@H]3C)ccc2n1 (some centres undefined) | – | – | – | – | – | – | – |
| – | – | – | 0.092 ×10⁻⁶ cm/s | 0.0011 µM | 0.0302 µM | 0.055 µM | NCc1cccc(C(=O)N2CCC(CCCCNC(=O)/C=C/c3cccnc3)CC2)c1 | – | – | – | – | – | – | – |
